Measurements: ChEMBL document CHEMBL3526053, “Species-dependent uptake of glycylsarcosine but not oseltamivir in Pichia pastoris expressing the rat, mouse, and human intestinal peptide transporter PEPT1” (Drug Metab Dispos, 2012)

How the values were obtained:
Assay type in all cases: ADME
[1] = molecular target: T1, Solute carrier family 15 member 1 (Homo sapiens, UniProt P46059); experiment: Activity at human recombinant PEPT1 expressed in Pichia pastoris GS115 assessed as non-saturable rate constant after 30s by dual-channel liquid scintillation counting analysis
T1 sequence (P46059 whole entry): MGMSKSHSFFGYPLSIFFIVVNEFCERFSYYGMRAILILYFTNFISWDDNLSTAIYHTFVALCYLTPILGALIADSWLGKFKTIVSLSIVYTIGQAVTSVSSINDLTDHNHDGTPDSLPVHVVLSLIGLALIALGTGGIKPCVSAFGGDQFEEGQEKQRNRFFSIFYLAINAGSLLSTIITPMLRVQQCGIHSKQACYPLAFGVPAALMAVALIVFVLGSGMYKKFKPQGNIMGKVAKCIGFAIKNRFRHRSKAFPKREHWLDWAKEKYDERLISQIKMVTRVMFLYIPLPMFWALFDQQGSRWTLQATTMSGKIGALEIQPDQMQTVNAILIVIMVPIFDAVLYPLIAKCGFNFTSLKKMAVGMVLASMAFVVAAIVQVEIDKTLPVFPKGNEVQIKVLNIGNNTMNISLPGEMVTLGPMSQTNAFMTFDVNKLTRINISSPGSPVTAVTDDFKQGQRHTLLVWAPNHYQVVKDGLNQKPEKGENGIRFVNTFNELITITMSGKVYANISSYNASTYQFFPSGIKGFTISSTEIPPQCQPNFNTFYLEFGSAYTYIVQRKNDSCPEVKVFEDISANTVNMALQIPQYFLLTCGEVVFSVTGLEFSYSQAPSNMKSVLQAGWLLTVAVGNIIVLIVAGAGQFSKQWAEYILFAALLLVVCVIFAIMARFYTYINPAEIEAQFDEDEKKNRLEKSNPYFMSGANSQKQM
Outline: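 [3H]GlySar concentration series 0.005-10 mM, 30-s uptake at 24°C in 100 mM potassium phosphate pH 6.5. Cells come from His+Mut+ GS115 transformants induced 20-24 h in methanol medium. Uptake is normalised to OD600. Data are fitted to Michaelis-Menten plus a first-order nonsaturable term (Kd), weighting unity. Parameters are mean ± SE (n=9).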

[2] = molecular target: T2, Solute carrier family 15 member 1 (Mus musculus, UniProt Q9JIP7); experiment: Drug uptake in Pichia pastoris GS115 expressing mouse recombinant PEPT1 at 5 uM after 30s by dual-channel liquid scintillation counting analysis in presence of glycine relative to control; conditions: in vivo, 0.5 min
T2 sequence (Q9JIP7 whole entry): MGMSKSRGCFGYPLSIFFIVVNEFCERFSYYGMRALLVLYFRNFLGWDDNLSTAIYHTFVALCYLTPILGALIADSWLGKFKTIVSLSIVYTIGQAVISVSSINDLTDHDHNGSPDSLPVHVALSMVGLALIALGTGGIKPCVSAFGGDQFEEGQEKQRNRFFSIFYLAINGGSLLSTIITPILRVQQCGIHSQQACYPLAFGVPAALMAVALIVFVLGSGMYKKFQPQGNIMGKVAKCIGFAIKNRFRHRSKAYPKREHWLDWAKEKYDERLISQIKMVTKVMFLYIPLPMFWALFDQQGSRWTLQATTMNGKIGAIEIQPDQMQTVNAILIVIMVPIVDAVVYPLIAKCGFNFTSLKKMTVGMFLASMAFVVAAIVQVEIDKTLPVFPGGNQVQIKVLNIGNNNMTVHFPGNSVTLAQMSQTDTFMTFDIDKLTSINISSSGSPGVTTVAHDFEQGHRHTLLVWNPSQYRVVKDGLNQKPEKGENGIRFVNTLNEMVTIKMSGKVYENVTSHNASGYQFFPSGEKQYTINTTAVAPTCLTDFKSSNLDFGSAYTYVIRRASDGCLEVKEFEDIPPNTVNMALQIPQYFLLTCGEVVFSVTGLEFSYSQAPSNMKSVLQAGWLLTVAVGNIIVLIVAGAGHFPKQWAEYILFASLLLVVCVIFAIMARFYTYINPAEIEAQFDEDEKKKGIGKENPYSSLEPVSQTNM
Outline: (§1)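 [3H]GlySar 5.0 µM final, 30-s uptake at 24°C in 100 mM potassium phosphate pH 6.5, with or without a potential inhibitor at 10 mM. Cells are methanol-induced transformants. Values are vector-subtracted and expressed as percent of buffer control. Mean ± SE (n=3). ANOVA with Dunnett's test.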

[3] = molecular target: T2, Solute carrier family 15 member 1; experiment: Drug uptake in Pichia pastoris GS115 expressing mouse recombinant PEPT1 at 5 uM after 30s by dual-channel liquid scintillation counting analysis relative to control; conditions: in vivo, 0.5 min; outline: as §1
[4] = molecular target: T3, Solute carrier family 15 member 1 (Rattus norvegicus, UniProt P51574); experiment: Drug uptake in Pichia pastoris GS115 expressing rat recombinant PEPT1 at 5 uM after 30s by dual-channel liquid scintillation counting analysis in presence of valacyclovir relative to control; conditions: 0.5 min
T3 sequence (P51574 whole entry): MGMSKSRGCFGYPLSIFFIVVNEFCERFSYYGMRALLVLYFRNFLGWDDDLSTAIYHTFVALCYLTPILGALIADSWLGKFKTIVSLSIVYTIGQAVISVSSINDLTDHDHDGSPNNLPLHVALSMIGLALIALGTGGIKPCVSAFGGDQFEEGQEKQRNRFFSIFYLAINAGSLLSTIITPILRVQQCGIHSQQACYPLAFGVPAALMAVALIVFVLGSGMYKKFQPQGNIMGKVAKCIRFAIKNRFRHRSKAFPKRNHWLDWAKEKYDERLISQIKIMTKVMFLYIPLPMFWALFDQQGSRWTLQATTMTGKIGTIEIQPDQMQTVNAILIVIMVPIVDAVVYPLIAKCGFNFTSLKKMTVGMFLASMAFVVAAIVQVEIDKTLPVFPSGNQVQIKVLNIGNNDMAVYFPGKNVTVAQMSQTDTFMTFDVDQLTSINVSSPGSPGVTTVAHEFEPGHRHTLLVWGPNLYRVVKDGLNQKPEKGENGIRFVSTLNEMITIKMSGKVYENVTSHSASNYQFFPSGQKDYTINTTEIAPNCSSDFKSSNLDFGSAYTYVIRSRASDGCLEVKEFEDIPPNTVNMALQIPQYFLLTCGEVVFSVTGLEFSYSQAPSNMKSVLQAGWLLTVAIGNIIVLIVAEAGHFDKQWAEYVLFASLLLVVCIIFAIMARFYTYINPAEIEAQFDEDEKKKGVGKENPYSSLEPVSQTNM
Outline: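 Rat PEPT1 (pPIC3.5K-rPept1) in GS115 His+Mut+ transformant, methanol-induced 20-24 hr in BMMY at 30°C, washed into 100 mM potassium phosphate pH 6.5. [3H]GlySar final 5.0 µM with inhibitor at 10 mM, 30 sec at 24°C. Counts taken by liquid scintillation after 24 hr standing. Values are vector-subtracted and given as % of buffer control. Mean ± SE, n=3.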

[5] = molecular target: T1, Solute carrier family 15 member 1; experiment: Drug uptake in Pichia pastoris GS115 expressing human recombinant PEPT1 at 5 uM after 30s by dual-channel liquid scintillation counting analysis in presence of valacyclovir relative to control; conditions: 0.5 min; outline: as §1
[6] = molecular target: T3, Solute carrier family 15 member 1; experiment: Drug uptake in Pichia pastoris GS115 expressing rat recombinant PEPT1 at 5 uM after 30s by dual-channel liquid scintillation counting analysis in presence of TEA relative to control; conditions: 0.5 min; outline: as §1

Kd [1]: 2.21 uL/OD/min | Drug uptake [2]: 104% | Drug uptake [3]: 100% | Drug uptake [4]: 5.5% | Drug uptake [5]: 3.5% | Drug uptake [6]: 94.8%
SMILES: [3H]C(C(=O)O)N(C)C(=O)CN (stereo unspecified)
